The source made the active and inactive calls. The calls are words filed in the database; no cut-off is given here.
Legend:
[1] = Stability in rat plasma assessed as half life; assay type: ADME, cell-free
Procedure, shortened: (§1)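 Stability assessed as half-life in human, rat and mouse plasma and gastric fluid, and in human, rat and mouse liver microsomal preparations.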

[2] = species: Homo sapiens; test: Selectivity ratio of IC50 for human recombinant His-tagged MGL expressed in Escherichia coli BL21 DE3 cells to IC50 for human recombinant MBP-tagged FAAH expressed in Escherichia coli cells by fluorescence based assay
[3] = target: T1, Monoglyceride lipase (Homo sapiens, UniProt Q99685); test: Inhibition of human recombinant His-tagged MGL expressed in Escherichia coli BL21 DE3 cells using AHMMCE as substrate preincubated with enzyme for 15 mins followed by substrate addition and measured after every 15 mins for 3 hrs by fluorescence based assay
T1 sequence (Q99685 whole entry): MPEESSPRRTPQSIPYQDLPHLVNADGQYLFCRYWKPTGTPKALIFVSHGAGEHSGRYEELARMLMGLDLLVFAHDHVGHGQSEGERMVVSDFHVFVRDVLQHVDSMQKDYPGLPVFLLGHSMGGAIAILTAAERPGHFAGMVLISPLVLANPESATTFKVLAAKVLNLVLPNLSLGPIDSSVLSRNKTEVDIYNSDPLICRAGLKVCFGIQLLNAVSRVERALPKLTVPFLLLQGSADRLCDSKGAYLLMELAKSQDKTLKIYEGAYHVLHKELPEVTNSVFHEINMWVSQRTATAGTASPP
Procedure, shortened: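 Fluorescent enzyme assay in throughput format. Human recombinant FAAH or purified rat FAAH used arachidonoyl 7-amino-4-methylcoumarin amide as substrate; human recombinant MGL was run by a similar fluorometric procedure.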

[4] = Stability in human liver microsomes assessed as half life; assay type: ADME, Microsome; procedure, shortened: as §1
[5] = Selectivity ratio of IC50 for human full length ABHD6 expressed in Escherichia coli cells to IC50 for rat recombinant His/GST-tagged FAAH expressed in Escherichia coli cells by fluorescence based assay
[6] = target: T2, Fatty-acid amide hydrolase 1 (Rattus norvegicus) (UniProt P97612); test: Inhibition of FAAH in rat brain membrane at 1 to 10 uM incubated for 30 mins followed by incubation with FP-Rh probe for 45 mins by ABPP assay; assay type: cell membranes
T2 sequence (whole entry): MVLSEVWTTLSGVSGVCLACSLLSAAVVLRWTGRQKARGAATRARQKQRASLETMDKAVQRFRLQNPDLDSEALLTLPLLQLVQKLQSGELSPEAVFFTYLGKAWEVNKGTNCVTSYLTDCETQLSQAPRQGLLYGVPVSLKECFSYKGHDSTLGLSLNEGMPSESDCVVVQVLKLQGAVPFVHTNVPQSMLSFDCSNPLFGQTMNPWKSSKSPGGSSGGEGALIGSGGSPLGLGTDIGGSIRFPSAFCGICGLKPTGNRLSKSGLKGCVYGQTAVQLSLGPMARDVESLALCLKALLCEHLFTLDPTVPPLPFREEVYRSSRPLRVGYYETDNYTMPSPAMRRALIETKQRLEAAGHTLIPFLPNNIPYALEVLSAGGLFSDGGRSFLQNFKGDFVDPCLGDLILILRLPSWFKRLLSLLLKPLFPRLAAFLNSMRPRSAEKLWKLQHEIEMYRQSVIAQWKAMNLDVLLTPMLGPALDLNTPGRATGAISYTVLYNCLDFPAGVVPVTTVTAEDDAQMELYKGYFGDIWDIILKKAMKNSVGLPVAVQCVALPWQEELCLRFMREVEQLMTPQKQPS
Procedure, shortened: (§2)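 Gel-based competitive ABPP on rat brain membrane homogenates (10 mg/mL protein). Compound at 1 and 10 μM or DMSO for 30 min at room temperature, then 10 μM rhodamine-tagged fluorophosphonate probe for 45 min at room temperature. FAAH was run with a reference FAAH inhibitor at 10 μM as positive control. Serine hydrolase labelling read by in-gel fluorescence.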

[7] = target: T3, Monoacylglycerol lipase ABHD6 (Rattus norvegicus) (UniProt Q5XI64); test: Inhibition of ABHD6 in rat brain membrane at 1 to 10 uM incubated for 30 mins followed by incubation with FP-Rh probe for 45 mins by ABPP assay; assay type: cell membranes; procedure, shortened: as §2
T3 sequence (whole entry): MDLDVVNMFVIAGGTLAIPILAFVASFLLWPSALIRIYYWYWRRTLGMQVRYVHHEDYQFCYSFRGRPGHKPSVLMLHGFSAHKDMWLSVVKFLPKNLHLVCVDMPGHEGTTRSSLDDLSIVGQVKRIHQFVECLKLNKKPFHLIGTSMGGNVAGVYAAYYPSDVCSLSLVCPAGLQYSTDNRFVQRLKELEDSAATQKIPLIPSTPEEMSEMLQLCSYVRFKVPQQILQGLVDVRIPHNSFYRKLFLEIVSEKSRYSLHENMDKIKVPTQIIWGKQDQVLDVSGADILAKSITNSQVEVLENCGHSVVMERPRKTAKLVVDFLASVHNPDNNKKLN

[8] = target: Cannabinoid receptor 1 (Rattus norvegicus) (UniProt P20272); test: Displacement of [3H]CP55940 from CB1 receptor in rat brain by competition-equilibrium binding analysis
Cannabinoid receptor 1 (Rattus norvegicus), sequence (P20272 whole entry, looked up): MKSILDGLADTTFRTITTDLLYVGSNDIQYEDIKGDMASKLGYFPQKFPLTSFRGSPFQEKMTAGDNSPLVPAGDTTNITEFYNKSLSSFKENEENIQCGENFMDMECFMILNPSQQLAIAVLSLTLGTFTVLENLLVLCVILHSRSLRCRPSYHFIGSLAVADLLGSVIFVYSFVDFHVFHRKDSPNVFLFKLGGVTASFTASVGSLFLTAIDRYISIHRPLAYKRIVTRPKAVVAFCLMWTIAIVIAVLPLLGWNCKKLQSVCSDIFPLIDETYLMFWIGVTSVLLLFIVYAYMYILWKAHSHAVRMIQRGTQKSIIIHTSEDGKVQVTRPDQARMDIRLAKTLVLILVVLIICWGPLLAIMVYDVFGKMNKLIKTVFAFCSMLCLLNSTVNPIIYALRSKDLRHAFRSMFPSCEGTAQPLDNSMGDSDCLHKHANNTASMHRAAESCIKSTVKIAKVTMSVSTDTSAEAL

[9] = species: Homo sapiens; test: Selectivity ratio of IC50 for human full length ABHD6 expressed in Escherichia coli cells to IC50 for human recombinant MBP-tagged FAAH expressed in Escherichia coli cells by fluorescence based assay
[10] = Stability in rat liver microsomes assessed as half life; assay type: ADME, Microsome; procedure, shortened: as §1
[11] = test system: Hippocampus; test: (§3) Neuroprotective activity against Sprague-Dawley rat hippocampus assessed as decrease in KA-induced excitotoxicity by measuring increase in GluR1 level in dense neuropil at 3 to 30 uM preincubated for 1 hr followed by KA stimulation for 2 hrs in continued presence of compound followed by KA wash out and then further incubation with compound for 24 hrs by immunostaining analysis; assay type: functional, tissue-based
Procedure, shortened: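 Same hippocampal slice kainic acid protocol (60 μM, 2 h, after 1 h pretreatment; 24 h recovery with compound). Fixed hippocampal tissue from each treatment group immunostained with anti-GluR1 (1:200).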

[12] = species: Rattus norvegicus; test: Neuroprotective activity against Sprague-Dawley rat assessed as decrease in KA-induced seizure severity; assay type: functional, organism-based
[13] = test system: Hippocampus; test: as §3, with “syn protein” for “GluR1”; assay type: functional, tissue-based

Row | Structure (SMILES) | half-life [1] | Ratio IC50 [2] | IC50 [3] | half-life [4] | Ratio IC50 [5] | inhibition [6] | inhibition [7] | Activity [8] | Ratio IC50 [9] | half-life [10] | inhibition [11] | Activity [12] | inhibition [13]
1 | C[C@@H]1CN(c2ccc(F)cc2)CCN1C(=O)Oc1cccc(N2CCS(=O)(=O)CC2)c1 | > 60 min | > 1000 | > 1000 nM | 15 to 25 min | > 1000 | 100% | inactive | inactive | > 1000 | 15 to 25 min | – | – | –
2 | O=C(Oc1cccc(N2CCS(=O)(=O)CC2)c1)N1CCC(c2ccc(N3CCC3)cc2)CC1 | > 60 min | > 1000 | > 1000 nM | 15 to 25 min | > 1000 | 100% | inactive | inactive | > 1000 | 15 to 25 min | Active | Active | Active
